ChEMBL document CHEMBL2146366, “Discovery of microsomal triglyceride transfer protein (MTP) inhibitors with potential for decreased active metabolite load compared to dirlotapide” (Bioorg Med Chem Lett, 2011)

Tests used:
[1] = system: Rattus norvegicus; experiment: Antiobesity activity in high fat diet-induced obese Sprague-Dawley rat assessed as reduction in body weight at 10 mg/kg, po administered daily for 3 days relative to dirlotapide; type: functional; design: scale not given: the % may be the effect or the level left
[2] = Fraction unbound in human HepG2 cells by equilibrium dialysis; type: ADME, cell-based
Summary of the method: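 Protein binding was measured by equilibrium dialysis under the conditions of the apoB secretion assay in human HepG2 cells, to give unbound fraction.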

[3] = system: Rattus norvegicus; experiment: Antiobesity activity in high fat diet-induced obese Sprague-Dawley rat assessed as reduction of triglyceride accumulation in liver at 10 mg/kg, po administered daily for 3 days relative to control; type: functional; design: scale not given: the % may be the effect or the level left
Summary of the method: (§1)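 Male Sprague–Dawley rats (~300 g, n = 5 per group) were acclimatized for seven days to a high-fat diet (45% kcal from fat). They received three consecutive daily oral gavage doses 1.5 h before the dark cycle. Vehicle was SEDDS:H2O 10:90, with SEDDS made of Miglyol 812 10%, triacetin 30%, polysorbate 80 20% and Capmul MCM 30%. Food intake was recorded during dosing, and liver TG was measured afterwards, both against vehicle.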

[4] = system: Rattus norvegicus; experiment: Antiobesity activity in high fat diet-induced obese Sprague-Dawley rat assessed as reduction of food intake at 10 mg/kg, po administered daily for 3 days relative to control; type: functional; design: scale not given: the % may be the effect or the level left; summary of the method: as §1
[5] = system: Rattus norvegicus; experiment: Antiobesity activity in high fat diet-induced obese Sprague-Dawley rat assessed as reduction of triglyceride accumulation in liver at 10 mg/kg, po administered daily for 3 days relative to dirlotapide; type: functional; design: scale not given: the % may be the effect or the level left; summary of the method: as §1
[6] = system: Rattus norvegicus; experiment: Antiobesity activity in high fat diet-induced obese Sprague-Dawley rat assessed as reduction of food intake at 10 mg/kg, po administered daily for 3 days relative to dirlotapide; type: functional; design: scale not given: the % may be the effect or the level left; summary of the method: as §1
[7] = system: Rattus norvegicus; experiment: Antiobesity activity in high fat diet-induced obese Sprague-Dawley rat assessed as reduction in body weight at 10 mg/kg, po administered daily for 3 days relative to control; type: functional; design: scale not given: the % may be the effect or the level left
[8] = Oral bioavailability in beagle dog at 2.5 mg/kg; type: ADME, organism-based, Canis lupus familiaris; conditions: in vivo
[9] = system: Rattus norvegicus; experiment: Toxicity in high fat diet-induced obese Sprague-Dawley rat assessed as change in serum ALT level at 30 mg/kg, po qd for 7 days relative to control; type: organism-based; design: dose 30 mg/kg, route oral; conditions: in vivo, 168 h
Summary of the method: (§2)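 Seven-day study in high-fat-diet rats. Compound was given once daily by mouth as a spray-dried dispersion, with vehicle controls. Serum ALT was measured alongside food intake, body weight, liver TG and systemic exposure (AUC). ALT is expressed as % change versus vehicle, with significance set at P ≤ 0.05.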

[10] = system: Rattus norvegicus; experiment: Antiobesity activity in high fat diet-induced obese Sprague-Dawley rat assessed as reduction of body weight at 30 mg/kg, po qd for 7 days; type: functional; design: scale not given: the % may be the effect or the level left
Summary of the method: (§3)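 Seven-day rat study: once-daily oral dosing at 3, 10 or 30 mg/kg, with 1, 3 and 100 mg/kg also used for one series. Compounds were given as spray-dried dispersions in hydroxypropylmethylcellulose acetate succinate. Food intake, body weight, liver TG and serum ALT were measured against vehicle. Systemic exposure was reported as AUC (ng h/mL). Significance versus vehicle was set at P ≤ 0.05.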

[11] = system: Rattus norvegicus; experiment: Antiobesity activity in high fat diet-induced obese Sprague-Dawley rat assessed as reduction of body weight at 10 mg/kg, po qd for 7 days relative to control; type: functional; design: scale not given: the % may be the effect or the level left; summary of the method: as §3
[12] = system: Rattus norvegicus; experiment: Antiobesity activity in po dosed high fat diet-induced obese Sprague-Dawley rat assessed as reduction of reduction of triglyceride accumulation in liver administered daily for 3 days; type: functional; conditions: 72 h, read-out: MED
Summary of the method: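 Male Sprague–Dawley rats (about 300 g; n = 5 per group) were acclimatized for seven days to a high-fat diet (45% kcal from fat). They received three consecutive daily oral gavage doses in SEDDS:H₂O 10:90 vehicle 1.5 h before the dark cycle. Food intake was recorded, and liver TG was then measured against the vehicle group.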

[13] = system: Rattus norvegicus; experiment: Antiobesity activity in po dosed high fat diet-induced obese Sprague-Dawley rat assessed as reduction of food intake administered daily for 3 days; type: functional; conditions: 72 h, read-out: MED; summary of the method: as §1
[14] = system: Rattus norvegicus; experiment: Antiobesity activity in po dosed high fat diet-induced obese Sprague-Dawley rat assessed as reduction of body weight administered daily for 3 days; type: functional; conditions: 72 h, read-out: MED
[15] = system: Rattus norvegicus; experiment: Antiobesity activity in high fat diet-induced obese Sprague-Dawley rat assessed as reduction of food intake at 10 mg/kg, po qd for 7 days relative to control; type: functional; design: scale not given: the % may be the effect or the level left; summary of the method: as §3
[16] = system: Rattus norvegicus; experiment: Toxicity in high fat diet-induced obese Sprague-Dawley rat assessed as change in serum ALT level at 10 mg/kg, po qd for 7 days relative to control; type: organism-based; design: dose 10 mg/kg, route oral; conditions: in vivo, 168 h; summary of the method: as §2
[17] = system: Rattus norvegicus; experiment: Antiobesity activity in high fat diet-induced obese Sprague-Dawley rat assessed as reduction of food intake at 30 mg/kg, po administered daily for 3 days relative to control; type: functional; design: scale not given: the % may be the effect or the level left; summary of the method: as §1
[18] = system: Rattus norvegicus; experiment: Antiobesity activity in high fat diet-induced obese Sprague-Dawley rat assessed as reduction of triglyceride accumulation in liver at 10 mg/kg, po qd for 7 days relative to control; type: functional; design: scale not given: the % may be the effect or the level left; summary of the method: as §3
[19] = AUC in high fat diet-induced obese Sprague-Dawley rat at 10 mg/kg, po qd for 7 days; type: ADME, organism-based; design: dose 10 mg/kg, route oral; conditions: plasma; summary of the method: as §3
[20] = AUC in high fat diet-induced obese Sprague-Dawley rat at 30 mg/kg, po qd for 7 days; type: ADME, organism-based; design: dose 30 mg/kg, route oral; conditions: plasma; summary of the method: as §3
[21] = system: Rattus norvegicus; experiment: Antiobesity activity in high fat diet-induced obese Sprague-Dawley rat assessed as reduction in body weight at 30 mg/kg, po administered daily for 3 days relative to control; type: functional; design: scale not given: the % may be the effect or the level left
[22] = system: Rattus norvegicus; experiment: Antiobesity activity in high fat diet-induced obese Sprague-Dawley rat assessed as reduction of triglyceride accumulation in liver at 30 mg/kg, po qd for 7 days relative to control; type: functional; design: scale not given: the % may be the effect or the level left; summary of the method: as §3
[23] = system: Rattus norvegicus; experiment: Antiobesity activity in high fat diet-induced obese Sprague-Dawley rat assessed as triglyceride accumulation in liver at 30 mg/kg, po administered daily for 3 days relative to control; type: functional; summary of the method: as §1
[24] = system: Rattus norvegicus; experiment: Antiobesity activity in high fat diet-induced obese Sprague-Dawley rat assessed as reduction of food intake at 30 mg/kg, po qd for 7 days relative to control; type: functional; design: scale not given: the % may be the effect or the level left; summary of the method: as §3
[25] = Oral bioavailability in rat at 30 mg/kg; type: ADME, organism-based; conditions: in vivo

SMILES	fraction unbound [2]	Activity [1]	Activity [3]	Activity [4]	Activity [5]	Activity [6]	Activity [7]	further results
Cn1c(C(=O)N[C@H](C(N)=O)c2ccccc2)cc2cc(NC(=O)c3ccccc3-c3ccc(C(F)(F)F)cc3)ccc21	0.23	115%	87%	37%	112%	43%	108%	–
CC(CO)Oc1ccc(-c2ccccc2C(=O)Nc2ccc3cc(C(=O)N[C@H](C(=O)N(C)Cc4ccc(F)cc4)c4ccccc4)ccc3n2)cc1 (some centres not stated)	0.013	–	–	–	–	–	–	–
CC(C)Oc1ccc(-c2ccccc2C(=O)Nc2ccc3cc(C(=O)N[C@H](C(=O)N(C)Cc4ccc(F)cc4)c4ccccc4)ccc3n2)cc1	0.0038	88%	16%	30%	111%	28%	56%	bioavailability [8]: < 3%; Activity [9]: 191%; Activity [10]: 148%; Activity [11]: 82%; minimal effective dose [12]: 3 mg/kg; minimal effective dose [13]: 3 mg/kg; minimal effective dose [14]: 3 mg/kg; Activity [15]: 21%; Activity [16]: 10%; Activity [17]: 45%; Activity [18]: 113%; AUC at 168 h [19]: 51 ng·h/mL; AUC at 168 h [20]: 47 ng·h/mL; Activity [21]: 152%; Activity [22]: 184%; Activity [23]: 15%; Activity [24]: 25%; bioavailability [25]: < 3%
CC(C)(C(=O)O)c1ccc(-c2ccccc2C(=O)Nc2ccc3cc(C(=O)N[C@H](C(=O)NCc4ccc(F)cc4)c4ccccc4)ccc3n2)cc1	0.0211	–	–	–	–	–	–	–
CNC(=O)[C@@H](NC(=O)c1cc2cc(NC(=O)c3ccccc3-c3ccc(C(F)(F)F)cc3)ccc2n1C)c1ccccc1	0.21	115%	147%	40%	112%	43%	106%	–
CN(Cc1ccc(F)cc1)C(=O)[C@@H](NC(=O)c1ccc2nc(NC(=O)c3ccccc3-c3ccc(OC(C)(C)C)cc3)ccc2c1)c1ccccc1	–	95%	72%	40%	112%	38%	108%	–
CC(Oc1ccc(-c2ccccc2C(=O)Nc2ccc3cc(C(=O)N[C@H](C(=O)N(C)Cc4ccc(F)cc4)c4ccccc4)ccc3n2)cc1)C(=O)O (some centres not stated)	0.022	–	–	–	–	–	–	–
CC(C)Oc1ccc(-c2ccccc2C(=O)Nc2ccc3cc(C(=O)N[C@H](C(=O)NCc4ccc(F)cc4)c4ccccc4)ccc3n2)cc1	0.0061	–	–	–	–	–	–	–
CNC(=O)[C@@H](NC(=O)c1ccc2nc(NC(=O)c3ccccc3-c3ccc(OC(C)C)cc3)ccc2c1)c1ccccc1	0.16	–	–	–	–	–	–	–
CC(C)(C)c1ccc(-c2ccccc2C(=O)Nc2ccc3cc(C(=O)N[C@H](C(=O)NCc4ccc(F)cc4)c4ccccc4)ccc3n2)cc1	0.0023	–	–	–	–	–	–	–
CNC(=O)[C@@H](NC(=O)c1ccc2nc(NC(=O)c3ccccc3-c3ccc(C(C)(C)C)cc3)ccc2c1)c1ccccc1	0.038	–	–	–	–	–	–	–

Further lines, with some results ahead:

fraction unbound [2]	SMILES	Activity [1]	Activity [3]	Activity [4]	Activity [5]	Activity [6]	Activity [7]	further results
0.0043	Cc1ccc(-c2ccccc2C(=O)Nc2ccc3cc(C(=O)N[C@H](C(=O)N(C)Cc4ccc(F)cc4)c4ccccc4)ccc3n2)cc1	117%	43%	38%	216%	50%	75%	–
0.0014	CN(Cc1ccc(F)cc1)C(=O)[C@@H](NC(=O)c1ccc2nc(NC(=O)c3ccccc3-c3ccc(C(F)(F)F)cc3)ccc2c1)c1ccccc1	8%	88%	43%	70%	11%	96%	–
0.023	CN(Cc1ccc(F)cc1)C(=O)[C@@H](NC(=O)c1ccc2nc(NC(=O)c3ccccc3-c3ccc(C(C)(C)CO)cc3)ccc2c1)c1ccccc1	–	–	–	–	–	–	–
0.0095	CN(Cc1ccc(F)cc1)C(=O)[C@@H](NC(=O)c1ccc2nc(NC(=O)c3ccccc3-c3ccc(O)cc3)ccc2c1)c1ccccc1	–	–	–	–	–	–	–
0.0088	CN(Cc1ccc(F)cc1)C(=O)[C@@H](NC(=O)c1ccc2nc(NC(=O)c3ccccc3-c3ccc(C(C)(C)C(=O)O)cc3)ccc2c1)c1ccccc1	–	–	–	–	–	–	–
0.0011	CC(C)c1ccc(-c2ccccc2C(=O)Nc2ccc3cc(C(=O)N[C@H](C(=O)N(C)Cc4ccc(F)cc4)c4ccccc4)ccc3n2)cc1	8%	16%	38%	70%	11%	91%	–
0.0135	CC(C)(CO)c1ccc(-c2ccccc2C(=O)Nc2ccc3cc(C(=O)N[C@H](C(=O)NCc4ccc(F)cc4)c4ccccc4)ccc3n2)cc1	–	–	–	–	–	–	–
